Experimental data reported in ChEMBL document CHEMBL1126904, “Inhibitors of cholesterol biosynthesis. 1. 3,5-Dihydroxy-7-(N-imidazolyl)-6-heptenoates and -heptanoates, a novel series of HMG-CoA reductase inhibitors” (J Med Chem, 1993).

Tests used:
[1] = Partition coefficient (logD7.4); assay type: physicochemical; settings: octanol/water, pH 7.4
Summary of the method: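 log D by HPLC in n-octanol–water: compound dissolved in pH 7.4 aqueous borax-phosphate buffer saturated with n-octanol, eluted through a column of n-octanol physically bonded to fractionated hyflosuperpel.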

[2] = molecular target: T1, 3-hydroxy-3-methylglutaryl-coenzyme A reductase (Rattus norvegicus, UniProt P51639); assay: Inhibitory activity against washed rat liver microsomal HMG-CoA reductase (HMGR)
T1 sequence (P51639 whole entry): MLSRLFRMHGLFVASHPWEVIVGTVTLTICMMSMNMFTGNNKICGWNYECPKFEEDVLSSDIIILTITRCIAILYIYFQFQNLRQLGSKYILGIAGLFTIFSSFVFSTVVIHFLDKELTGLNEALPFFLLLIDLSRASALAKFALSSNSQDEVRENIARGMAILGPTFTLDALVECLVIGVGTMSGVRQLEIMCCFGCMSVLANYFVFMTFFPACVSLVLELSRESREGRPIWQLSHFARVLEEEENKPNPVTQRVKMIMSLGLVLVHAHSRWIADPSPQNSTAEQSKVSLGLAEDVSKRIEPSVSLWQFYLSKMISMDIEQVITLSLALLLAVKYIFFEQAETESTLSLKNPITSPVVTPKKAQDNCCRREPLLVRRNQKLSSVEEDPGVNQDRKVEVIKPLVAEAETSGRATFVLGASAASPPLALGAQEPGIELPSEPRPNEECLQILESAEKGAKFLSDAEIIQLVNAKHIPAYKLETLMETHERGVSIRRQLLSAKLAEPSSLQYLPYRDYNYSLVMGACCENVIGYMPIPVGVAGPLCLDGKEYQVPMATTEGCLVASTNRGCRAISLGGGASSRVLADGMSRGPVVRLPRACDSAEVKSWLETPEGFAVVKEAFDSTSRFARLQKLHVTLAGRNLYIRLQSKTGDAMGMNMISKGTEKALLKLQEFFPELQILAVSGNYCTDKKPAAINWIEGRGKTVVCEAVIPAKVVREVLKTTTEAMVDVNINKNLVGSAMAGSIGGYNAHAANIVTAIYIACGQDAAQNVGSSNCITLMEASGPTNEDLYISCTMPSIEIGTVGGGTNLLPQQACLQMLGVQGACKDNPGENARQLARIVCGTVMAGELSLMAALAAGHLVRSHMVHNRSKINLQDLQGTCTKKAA
Summary of the method: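 Male Wistar rats (100–120 g) on reversed light cycle, killed at 0800 h; washed liver microsomes (10000g then 105000g spins, 4 °C) in buffer A (50 mM K phosphate pH 7.4, 250 mM NaCl, 10 mM EDTA, 1 mM DTT). Enzyme+inhibitor preincubated 10 min 37 °C; NADPH-regenerating system plus [3-14C]HMG-CoA added; HCl stop, lactonization, anion-exchange isolation of [14C]mevalonate, scintillation. Five concentrations, duplicate, ≥2 occasions; pravastatin reference.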

HepG2 = assay: Tested for ability to inhibit the incorporation of [14C]- acetate in to cholesterol in HepG2 cells; assay type: functional, cell-based; settings: Homo sapiens
Summary of the method: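 HepG2 cells in MEM + 10% fetal calf serum to 80% confluency, switched to serum-free MEM; inhibitor and sodium [14C]acetate added together, 3 h. Saponified, petroleum ether extract; [14C]cholesterol separated by reverse-phase HPLC and measured by radioactivity flow monitor. At least five concentrations, triplicate, run twice; lovastatin standard.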

SMILES: CC(C)c1nc(-c2cccc(S(C)(=O)=O)c2)c(-c2ccc(F)cc2)n1/C=C/[C@@H](O)C[C@@H](O)CC(=O)O
- logD [1]: -0.6
- IC50 [2]: 2 nM

SMILES: CN(C)c1nc(-c2ccc(F)cc2)c(-c2ccc(F)cc2)n1/C=C/[C@@H](O)C[C@@H](O)CC(=O)O
- IC50 [2]: 9 nM

SMILES: O=C(O)C[C@H](O)C[C@H](O)CCn1c(C(F)(F)F)nc(-c2ccc(F)cc2)c1-c1cccc(Cl)c1
- IC50 [2]: 41 nM

SMILES: O=C(O)C[C@H](O)C[C@H](O)CCn1c(C(F)(F)F)nc(-c2ccc(C(F)(F)F)cc2)c1-c1ccc(F)cc1
- IC50 [2]: 200 nM

SMILES: CC(C)c1nc(-c2ccc(F)cc2)c(-c2ccc(F)cc2)n1/C=C/[C@H](O)C[C@@H](O)CC(=O)O
- IC50 [2]: 2000 nM

SMILES: CC(C)c1nc(-c2ccccc2)n(-c2ccc(F)cc2)c1/C=C/[C@@H](O)C[C@@H](O)CC(=O)O
- IC50 [2]: 2.6 nM

SMILES: CC(C)c1nc(-c2ccc(F)cc2)c(-c2ccc(F)cc2)n1/C=C/[C@@H](O)C[C@@H](O)CC(=O)O [listing 1 of 2 here]
- logD [1]: 0.72
- IC50 [2]: 2 nM
- IC50 (HepG2): 5.3 nM

SMILES: CC(C)c1nc(-c2ccc(F)cc2)c(-c2cccc(Cl)c2)n1/C=C/[C@@H](O)C[C@@H](O)CC(=O)O
- IC50 [2]: 8 nM

SMILES: CCc1cc(-c2c(-c3ccc(F)cc3)nc(C(C)C)n2/C=C/[C@@H](O)C[C@@H](O)CC(=O)O)cc(CC)c1F
- IC50 [2]: 100 nM

SMILES: COc1cccc(-c2nc(C(F)(F)F)n(CC[C@@H](O)C[C@@H](O)CC(=O)O)c2-c2ccc(F)cc2)c1
- IC50 [2]: 20 nM

SMILES: COc1cccc(-c2c(-c3ccc(F)cc3)nc(C(F)(F)F)n2CC[C@@H](O)C[C@@H](O)CC(=O)O)c1
- IC50 [2]: 135 nM

SMILES: Cc1cccc(-c2c(-c3ccc(F)cc3)nc(C(F)(F)F)n2CC[C@@H](O)C[C@@H](O)CC(=O)O)c1
- IC50 [2]: 74 nM

SMILES: Cc1cc(-c2c(-c3ccc(F)cc3)nc(C(C)C)n2/C=C/[C@@H](O)C[C@@H](O)CC(=O)O)cc(C)c1F
- IC50 [2]: 30 nM

SMILES: Cc1ccc(-c2nc(C(F)(F)F)n(CC[C@@H](O)C[C@@H](O)CC(=O)O)c2-c2ccc(F)cc2)cc1
- IC50 [2]: 43 nM

SMILES: CC(C)c1nc(-c2ccc(F)cc2)c(-c2ccc(F)cc2)n1CC[C@@H](O)C[C@@H](O)CC(=O)O
- IC50 [2]: 316 nM

SMILES: CC(C)(C)c1nc(-c2ccc(F)cc2)c(-c2ccc(F)cc2)n1/C=C/[C@@H](O)C[C@@H](O)CC(=O)O
- IC50 [2]: 7 nM

SMILES: O=C(O)C[C@H](O)C[C@H](O)CCn1c(C(F)(F)F)nc(-c2ccc(F)cc2)c1-c1ccc(F)cc1
- IC50 [2]: 38 nM

SMILES: CC(C)c1nc(-c2cccnc2)c(-c2ccc(F)cc2)n1/C=C/[C@@H](O)C[C@@H](O)CC(=O)O
- logD [1]: -0.43
- IC50 [2]: 1 nM

SMILES: CC(C)c1nc(-c2ccc(F)cc2)c(-c2cc(Cl)cc(Cl)c2)n1/C=C/[C@@H](O)C[C@@H](O)CC(=O)O
- IC50 [2]: 22 nM

SMILES: Cc1cc(F)ccc1-c1c(-c2ccc(F)cc2)nc(C(C)C)n1/C=C/[C@@H](O)C[C@@H](O)CC(=O)O
- logD [1]: 0.86
- IC50 [2]: 4 nM

SMILES: O=C(O)C[C@H](O)C[C@H](O)CCn1c(C(F)(F)F)nc(-c2ccc(F)cc2)c1-c1cccs1
- IC50 [2]: 215 nM

SMILES: Cc1cccc(-c2nc(C(F)(F)F)n(CC[C@@H](O)C[C@@H](O)CC(=O)O)c2-c2ccc(F)cc2)c1
- IC50 [2]: 29 nM

SMILES: O=C(O)C[C@H](O)C[C@H](O)CCn1c(C(F)(F)F)nc(-c2ccccc2)c1-c1ccc(F)cc1
- IC50 [2]: 31 nM

SMILES: O=C(O)C[C@H](O)C[C@H](O)CCn1c(C(F)(F)F)nc(-c2cccnc2)c1-c1ccc(F)cc1
- IC50 [2]: 66 nM

SMILES: CNc1cccc(-c2nc(C(C)C)n(/C=C/[C@@H](O)C[C@@H](O)CC(=O)O)c2-c2ccc(F)cc2)c1
- logD [1]: -0.05
- IC50 [2]: 3 nM

SMILES: CC(C)c1nc(-c2ccc(F)cc2)c(-c2ccc(F)cc2)n1/C=C/[C@@H](O)C[C@@H](O)CC(=O)O [listing 2 of 2 here]
- IC50 [2]: 1 nM
- IC50 (HepG2): 2.5 nM

SMILES: Cc1cc(-c2nc(C(C)C)n(/C=C/[C@@H](O)C[C@@H](O)CC(=O)O)c2-c2ccc(F)cc2)cc(C)c1Cl
- logD [1]: 2.27
- IC50 [2]: 2 nM
- IC50 (HepG2): 0.9 nM

SMILES: Cc1cc(-c2nc(C(F)(F)F)n(CC[C@@H](O)C[C@@H](O)CC(=O)O)c2-c2ccc(F)cc2)cc(C)c1F
- IC50 [2]: 32 nM

SMILES: O=C(O)C[C@H](O)C[C@H](O)CCn1c(C(F)(F)F)nc(-c2ccc(F)cc2)c1-c1ccc(C(F)(F)F)cc1
- IC50 [2]: > 1000 nM

SMILES: CC(C)c1c(-c2ccc(F)cc2)nc(-c2ccc(F)cc2)n1/C=C/[C@@H](O)C[C@@H](O)CC(=O)O
- logD [1]: 0.83
- IC50 [2]: 1 nM

SMILES: Cc1ccc(-c2c(-c3ccc(F)cc3)nc(C(F)(F)F)n2CC[C@@H](O)C[C@@H](O)CC(=O)O)cc1
- IC50 [2]: 750 nM

SMILES: O=C(O)C[C@H](O)C[C@H](O)CCn1c(C(F)(F)F)nc(-c2ccc(F)cc2)c1-c1cccnc1
- IC50 [2]: > 1000 nM

SMILES: Cc1nc(-c2ccc(F)cc2)c(-c2ccc(F)cc2)n1/C=C/[C@@H](O)C[C@@H](O)CC(=O)O
- IC50 [2]: > 100 nM

SMILES: O=C(O)C[C@H](O)C[C@H](O)CCn1c(C(F)(F)F)nc(-c2ccc(F)cc2)c1-c1ccccc1
- IC50 [2]: 201 nM

SMILES: Cc1cc(C)cc(-c2nc(C(F)(F)F)n(CC[C@@H](O)C[C@@H](O)CC(=O)O)c2-c2ccc(F)cc2)c1
- IC50 [2]: 24 nM

SMILES: COc1ccc(-c2nc(C(F)(F)F)n(CC[C@@H](O)C[C@@H](O)CC(=O)O)c2-c2ccc(F)cc2)cc1
- IC50 [2]: 68 nM

SMILES: O=C(O)C[C@H](O)C[C@H](O)CCn1c(C(F)(F)F)nc(-c2cccs2)c1-c1ccc(F)cc1
- IC50 [2]: 64 nM

SMILES: Cc1cc(C)cc(-c2c(-c3ccc(F)cc3)nc(C(C)C)n2/C=C/[C@@H](O)C[C@@H](O)CC(=O)O)c1
- IC50 [2]: 56 nM

SMILES: CC(C)c1nc(-c2ccc(F)cc2)c(-c2ccc(F)cc2)n1/C=C/[C@H](O)C[C@H](O)CC(=O)O
- IC50 [2]: 700 nM

SMILES: O=C(O)C[C@H](O)C[C@H](O)CCn1c(C(F)(F)F)nc(-c2cccc(Cl)c2)c1-c1ccc(F)cc1
- IC50 [2]: 17 nM

SMILES: Cc1cc(C)cc(-c2c(-c3ccc(F)cc3)nc(C(F)(F)F)n2CC[C@@H](O)C[C@@H](O)CC(=O)O)c1
- IC50 [2]: 38 nM

SMILES: O=C(O)C[C@H](O)C[C@H](O)/C=C/n1c(C(F)(F)F)nc(-c2ccc(F)cc2)c1-c1ccc(F)cc1
- logD [1]: 0.73
- IC50 [2]: 13 nM
- IC50 (HepG2): 15.8 nM

SMILES: Cc1cc(-c2c(-c3ccc(F)cc3)nc(C(F)(F)F)n2CC[C@@H](O)C[C@@H](O)CC(=O)O)cc(C)c1F
- IC50 [2]: 31 nM

SMILES: COc1ccc(-c2c(-c3ccc(F)cc3)nc(C(F)(F)F)n2CC[C@@H](O)C[C@@H](O)CC(=O)O)cc1
- IC50 [2]: 418 nM
